Laboratory results taken from ChEMBL document CHEMBL1134584 (J Med Chem, 2001).
Values belong to the compound of their own block, whether it stands above or below them.

Key:
[1] = molecular target: Somatostatin receptor type 5 (Homo sapiens, UniProt P35346); test: Inhibition of [125 I -Tyr]SRIF-14 binding to membranes isolated from CHO-K1 cells expressing cloned human SRIF receptor (sst-5) subtype; assay type: cell membranes
[2] = molecular target: Somatostatin receptor type 1 (Homo sapiens, UniProt P30872); test: Inhibition of [125 I -Tyr]SRIF-14 binding to membranes isolated from CHO-K1 cells expressing cloned human SRIF receptor (sst-1) subtype; assay type: cell membranes
[3] = molecular target: Somatostatin receptor type 4 (Homo sapiens, UniProt P31391); test: Inhibition of [125 I -Tyr]SRIF-14 binding to membranes isolated from CHO-K1 cells expressing cloned human SRIF receptor (sst-4) subtype; assay type: cell membranes
[4] = molecular target: T1, Somatostatin receptor type 2 (Homo sapiens, UniProt P30874); test: Inhibition of [125 I -Tyr]SRIF-14 binding to membranes isolated from CHO-K1 cells expressing cloned human SRIF receptor (sst-2) subtype; assay type: cell membranes
[5] = molecular target: T1, Somatostatin receptor type 2; test: Inhibition of [125 I -Tyr]SRIF-14 binding to membranes isolated from CHO-K1 cells expressing each of the cloned human SRIF receptor (sst-2) subtypes; assay type: cell membranes
Outline: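 Stable CHO-K1 clones transfected with human receptor cDNA in pCMV5. Membranes prepared from these cells, 10-20 µg protein/well, incubated with 0.05-0.1 nM [125I-Tyr11]SRIF-14 in 50 mM HEPES pH 7.4, 0.2% BSA, 5 mM MgCl2 plus protease inhibitors, 50-90 min at 37 °C depending on subtype. GF/C filtration, then counting. Nonspecific binding defined with 0.1 µM SRIF-14. Ki obtained by nonlinear regression.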

[6] = molecular target: T2, Somatostatin receptor type 3 (Homo sapiens, UniProt P32745); test: Inhibition of [125 I -Tyr]SRIF-14 binding to membranes isolated from CHO-K1 cells expressing cloned human SRIF receptor (sst-3) subtype; assay type: cell membranes
[7] = molecular target: T2, Somatostatin receptor type 3; test: Inhibitory concentration required to inhibit SRIF-14 induced reduction of cAMP in CHO-K1 cells expressing the human sst3 receptor.; assay type: functional, cell-based

T2 sequence (P32745 whole entry): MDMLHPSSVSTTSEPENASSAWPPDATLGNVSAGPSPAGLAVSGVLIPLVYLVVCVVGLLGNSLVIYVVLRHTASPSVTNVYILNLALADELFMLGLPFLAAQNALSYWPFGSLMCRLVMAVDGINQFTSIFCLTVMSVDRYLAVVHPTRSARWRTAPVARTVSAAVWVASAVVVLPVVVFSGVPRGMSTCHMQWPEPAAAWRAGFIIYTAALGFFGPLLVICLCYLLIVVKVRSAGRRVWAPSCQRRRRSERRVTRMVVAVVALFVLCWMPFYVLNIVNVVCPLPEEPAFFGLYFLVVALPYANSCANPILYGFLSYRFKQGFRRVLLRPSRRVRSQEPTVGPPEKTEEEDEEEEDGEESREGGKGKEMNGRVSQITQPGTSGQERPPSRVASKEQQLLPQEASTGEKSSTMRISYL
Somatostatin receptor type 1, sequence (P30872 whole entry): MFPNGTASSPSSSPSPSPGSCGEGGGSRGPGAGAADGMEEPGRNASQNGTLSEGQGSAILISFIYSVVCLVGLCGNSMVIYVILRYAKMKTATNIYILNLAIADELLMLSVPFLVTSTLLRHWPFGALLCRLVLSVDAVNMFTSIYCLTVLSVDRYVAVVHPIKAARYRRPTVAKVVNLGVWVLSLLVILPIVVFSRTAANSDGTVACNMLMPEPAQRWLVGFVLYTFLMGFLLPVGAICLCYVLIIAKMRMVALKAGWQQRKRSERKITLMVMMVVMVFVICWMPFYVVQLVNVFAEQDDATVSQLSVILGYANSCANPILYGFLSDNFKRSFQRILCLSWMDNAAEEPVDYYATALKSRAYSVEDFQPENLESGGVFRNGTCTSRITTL
Somatostatin receptor type 4, sequence (P31391 whole entry): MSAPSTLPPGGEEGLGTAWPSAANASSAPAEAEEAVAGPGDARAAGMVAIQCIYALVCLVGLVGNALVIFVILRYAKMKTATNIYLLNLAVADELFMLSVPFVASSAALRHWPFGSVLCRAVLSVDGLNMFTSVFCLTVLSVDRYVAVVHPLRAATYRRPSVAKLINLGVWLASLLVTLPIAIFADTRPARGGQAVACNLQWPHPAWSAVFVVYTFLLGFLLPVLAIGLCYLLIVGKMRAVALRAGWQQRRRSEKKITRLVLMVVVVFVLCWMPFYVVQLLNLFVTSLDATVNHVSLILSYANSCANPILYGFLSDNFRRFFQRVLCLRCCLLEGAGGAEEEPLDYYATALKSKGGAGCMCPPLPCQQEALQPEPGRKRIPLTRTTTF
T1 sequence (P30874 whole entry): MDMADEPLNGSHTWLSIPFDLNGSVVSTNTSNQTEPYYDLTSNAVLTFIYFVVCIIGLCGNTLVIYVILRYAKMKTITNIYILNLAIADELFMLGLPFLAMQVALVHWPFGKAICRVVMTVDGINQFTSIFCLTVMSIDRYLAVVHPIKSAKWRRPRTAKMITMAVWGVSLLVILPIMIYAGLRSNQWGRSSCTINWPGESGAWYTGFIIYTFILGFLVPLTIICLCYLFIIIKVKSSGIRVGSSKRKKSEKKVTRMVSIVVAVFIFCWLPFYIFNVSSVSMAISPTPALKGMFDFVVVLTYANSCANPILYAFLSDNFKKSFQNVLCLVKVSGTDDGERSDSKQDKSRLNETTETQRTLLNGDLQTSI
Somatostatin receptor type 5, sequence (P35346 whole entry): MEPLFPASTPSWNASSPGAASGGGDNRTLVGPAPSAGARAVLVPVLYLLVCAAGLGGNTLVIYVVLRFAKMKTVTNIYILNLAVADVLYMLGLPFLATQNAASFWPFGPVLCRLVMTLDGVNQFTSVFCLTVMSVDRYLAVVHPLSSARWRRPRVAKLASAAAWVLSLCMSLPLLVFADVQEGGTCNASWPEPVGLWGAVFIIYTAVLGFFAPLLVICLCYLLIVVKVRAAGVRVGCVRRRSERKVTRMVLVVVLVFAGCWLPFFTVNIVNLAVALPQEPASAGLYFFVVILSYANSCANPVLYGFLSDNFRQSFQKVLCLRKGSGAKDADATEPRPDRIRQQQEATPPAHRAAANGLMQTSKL

Compound: c1ccc(-c2c[nH]c(C3Cc4c([nH]c5ccccc45)C(C4CCCCC4)N3)n2)cc1 (centres undefined)
Ki [1]: > 10000 nM
Ki [2]: 1800 nM
Ki [3]: > 10000 nM
Ki [4]: > 10000 nM

Compound: C[C@@H](c1c[nH]c2ccccc12)[C@@H](NC(=O)N1CCC(n2c(=O)[nH]c3ccccc32)CC1)C(=O)N[C@@H](CCCCN)C(=O)OC(C)(C)C
Ki [5]: 0.01 nM

Compound: c1ccc(-c2c[nH]c([C@@H]3Cc4c([nH]c5ccccc45)C4(Cc5ccccc5C4)N3)n2)cc1
Ki [6]: 13 nM

Compound: O=[N+]([O-])c1ccccc1C1N[C@H](c2nc(-c3ccccc3)c[nH]2)Cc2c1[nH]c1ccccc21 (some centres undefined)
Ki [6]: 200 nM

Compound: CC(=O)N1CCC2(CC1)N[C@@H](c1nc(-c3ccccc3)c[nH]1)Cc1c2[nH]c2ccccc12
Ki [6]: 71 nM

Compound: COc1ccc(C2N[C@H](c3nc(-c4ccccc4)c[nH]3)Cc3c2[nH]c2ccccc32)cc1 (some centres undefined)
Ki [6]: 60 nM

Compound: CCCCC1(CCCC)N[C@@H](c2nc(-c3ccccc3)c[nH]2)Cc2c1[nH]c1ccccc21
Ki [1]: 2200 nM
Ki [2]: 3700 nM
Ki [6]: 0.64 nM
Ki [3]: 7100 nM
Ki [4]: > 10000 nM
IC50 [7]: 2.7 nM

Compound: CCCCC1(CCCC)N[C@H](c2nc(-c3ccccc3)c[nH]2)Cc2c1[nH]c1ccccc21 [listing 1 of 2 here]
Ki [1]: 3700 nM
Ki [2]: > 10000 nM
Ki [6]: 3.4 nM
Ki [3]: 9800 nM
Ki [4]: > 10000 nM
IC50 [7]: 6.8 nM

Compound: CCCCC1(CCCC)N[C@H](c2nc(-c3ccccc3)c[nH]2)Cc2c1[nH]c1ccccc21 [listing 2 of 2 here]
Ki [6]: 0.79 nM

Compound: CN(C)c1ccc(C2N[C@H](c3nc(-c4ccccc4)c[nH]3)Cc3c2[nH]c2ccccc32)cc1 (some centres undefined)
Ki [6]: 33 nM

Compound: c1ccc(-c2c[nH]c(-c3cc4c([nH]c5ccccc54)c(C4CCCCC4)n3)n2)cc1
Ki [6]: 750 nM

Compound: c1ccc(-c2c[nH]c([C@@H]3Cc4c([nH]c5ccccc45)C(c4ccncc4)N3)n2)cc1 (some centres undefined)
Ki [6]: 320 nM

Compound: c1ccc(-c2c[nH]c([C@@H]3Cc4c([nH]c5ccccc45)C4(N3)C3CC5CC(C3)CC4C5)n2)cc1 (some centres undefined)
Ki [6]: 84 nM

The next lines start with the values.

Ki [6]: 3800 nM
Compound: CCCCC1(CCCC)N[C@@H](c2nc(-c3ccccc3)cs2)Cc2c1[nH]c1ccccc21

Ki [6]: 28 nM
Compound: CCCCCCC1(CCCCCC)N[C@H](c2nc(-c3ccccc3)c[nH]2)Cc2c1[nH]c1ccccc21

Ki [6]: 17 nM
Compound: CCCCC1(CCCC)NC(c2nc(-c3ccccc3)c[nH]2)Cc2c1[nH]c1ccc(OCc3ccccc3)cc21 (centres undefined)

Ki [1]: > 10000 nM
Ki [2]: > 10000 nM
Ki [6]: 0.92 nM
Ki [3]: > 10000 nM
Ki [4]: > 10000 nM
IC50 [7]: 0.84 nM
Compound: CCCCCC1(CCCCC)N[C@H](c2nc(-c3ccccc3)c[nH]2)Cc2c1[nH]c1ccccc21

Ki [6]: 430 nM
Compound: CCCCC1(CCCC)N[C@@H](c2nc(-c3ccccc3)c[nH]2)Cc2c1sc1ccccc21

Ki [1]: > 10000 nM
Ki [2]: 4400 nM
Ki [6]: 0.9 nM
Ki [3]: > 10000 nM
Ki [4]: > 10000 nM
IC50 [7]: 5.4 nM
Compound: CC1(C2CCCCC2)N[C@H](c2nc(-c3ccccc3)c[nH]2)Cc2c1[nH]c1ccccc21 (some centres undefined)

Ki [6]: 6.9 nM
IC50 [7]: 450 nM
Compound: CCCCCC1(CCCCC)NC(c2nc(-c3ccccc3)c[nH]2)Cc2c1[nH]c1ccc(C)cc21 (centres undefined)

Ki [6]: 11 nM
Compound: CCCCCC1N[C@H](c2nc(-c3ccccc3)c[nH]2)Cc2c1[nH]c1ccccc21 (some centres undefined)

Ki [6]: 11 nM
Compound: CCC1(CC)N[C@H](c2nc(-c3ccccc3)c[nH]2)Cc2c1[nH]c1ccccc21

Ki [6]: 3.4 nM
IC50 [7]: 43 nM
Compound: CCCCC1(CCCC)NC(c2nc(-c3ccccc3)c[nH]2)Cc2c1[nH]c1ccc(Cl)cc21 (centres undefined)

Ki [6]: 5500 nM
Compound: CCCCC1(CCCC)N[C@H](c2nc(-c3ccccc3)c(-c3ccccc3)[nH]2)Cc2c1[nH]c1ccccc21
